Experimental data reported in ChEMBL document CHEMBL1140208, “Selectivity and mechanism of action of a growth factor receptor-bound protein 2 SRC homology 2 domain binding antagonist” (J Med Chem, 2008).
Blank lines part the entries; values can stand above or below the molecule they belong to. Activity calls are given as the source filed them. The calls are words filed in the database; no cut-off is given here.

Columns and labels:
[1] = (§1) Antimotility activity in human PC3M cells assessed as inhibition of HGF-stimulated cell migration after 24 hrs by Boyden chamber assay; format: functional, cell-based; settings: PC-3M
Method in brief: (§2)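 PC3M cells pretreated with compound 24 h, seeded 200,000 per modified Boyden chamber; migration stimulated with recombinant human HGF 50 ng/ml. Migrated cells counted by light microscopy in four fields (1 × 1.4 mm) per well, triplicate wells per condition; expressed as percent maximum, mean ± standard deviation; dose-response analysis.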

[2] = molecular target: Growth factor receptor-bound protein 2 (Homo sapiens) (UniProt P62993); test: Binding affinity to human recombinant HGF-stimulated Grb2-SH2 in human SK-LMS1 cells at 3 uM by immunoblot analysis; format: cell-based
Method in brief: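 SK-LMS-1 cells serum-deprived 16 h, stimulated with recombinant human HGF 25 ng/ml for 20 min, lysed in cold non-ionic detergent buffer. Biotinylated ligand (3 μM) added to lysate, 1 h on ice; streptavidin beads added, 1 h at 4°C. Beads washed five times with lysis buffer at 150–500 mM NaCl; bound Grb2 detected by SDS-PAGE and anti-Grb2 immunoblot.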

[3] = molecular target: Growth factor receptor-bound protein 2 (Homo sapiens) (UniProt P62993); test: Binding affinity to human recombinant HGF-stimulated Grb2-SH3 in human SK-LMS1 cells assessed as presence of associated protein Nck1 at 3 uM by immunoblot analysis; format: cell-based
[4] = molecular target: Growth factor receptor-bound protein 2 (Homo sapiens) (UniProt P62993); test: Binding affinity to human recombinant HGF-stimulated Grb2-SH3 in human SK-LMS1 cells assessed as presence of associated protein Nck2 at 3 uM by immunoblot analysis; format: cell-based
[5] = molecular target: Growth factor receptor-bound protein 2 (Homo sapiens) (UniProt P62993); test: Binding affinity to human recombinant HGF-stimulated Grb2-SH3 in human SK-LMS1 cells assessed as presence of associated protein Gab1 at 3 uM by immunoblot analysis; format: cell-based
[6] = molecular target: Growth factor receptor-bound protein 2 (Homo sapiens) (UniProt P62993); test: Binding affinity to human recombinant HGF-stimulated Grb2-SH3 in human SK-LMS1 cells assessed as presence of associated protein Sos1 at 3 uM by immunoblot analysis; format: cell-based
[7] = Selectivity ratio for streptavidin-coupled biotin-labeled Shc-SH2 to streptavidin-coupled biotin-labeled Grb2-SH2
Method in brief: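 Ratio of Shc-SH2 to Grb2-SH2 steady-state affinities, both measured by SPR on Neutravidin-captured biotinylated SH2 domains (Biacore T100, 25°C, PBS pH 7.4, inhibitors 1.25–1500 nM, 1:1 fit).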

[8] = molecular target: Serine/threonine-protein kinase PAK 1 (Homo sapiens) (UniProt Q13153); test: Inhibition of HGF-stimulated PAK1 activation in human PC3M cells at 1 uM after 16 hrs by immunoblot analysis; format: cell-based
Method in brief: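 PC3M cells serum-deprived and treated 16 h with 1 μM compound or left untreated, then stimulated briefly with HGF (50 ng/mL) for various times. Lysates probed by immunoblot with anti-phospho-PAK1; anti-PAK1 served as loading control.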

[9] = molecular target: Serine/threonine-protein kinase PAK 1 (Homo sapiens) (UniProt Q13153); test: Decrease in HGF-stimulated PAK1 nuclear translocation in human PC3M cells at 1 uM after 16 hrs by immunoblot analysis; format: cell-based
Method in brief: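 PC3M cells treated with compound for 16 h; nuclear extracts prepared with high-salt buffer. PAK1 detected by SDS-PAGE and anti-PAK1 immunoblot, with anti-CREB immunoblot alongside.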

PC-3M [10] = test: Inhibition of HGF-induced human PC3M cell migration assessed as reduction in actin bundle reorganization and membrane extension at 1 uM after 6 hrs by DAPI staining; format: functional, cell-based
Method in brief: (§3)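 Cells in chamber slides serum-deprived ± 1 μM compound for 24 h, monolayer scratched with pipet tip, then incubated ± HGF 50 ng/ml (6 h) before fixation and permeabilization. Blocked with 5% BSA, stained overnight at 4°C with Alexa488-phalloidin for F-actin, nuclei counterstained with DAPI; lamellipodia at wound edge imaged by epifluorescence videomicroscopy.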

MDCK = test: Inhibition of HGF-induced MDCK cell migration assessed as reduction in actin bundle reorganization and membrane extension at 1 uM after 6 hrs by DAPI staining; format: functional, cell-based; settings: Canis lupus familiaris; method in brief: as §3
PC-3M [11] = test: as §1; format: functional, cell-based; method in brief: as §2

Chain of Serine/threonine-protein kinase PAK 1 (Homo sapiens) (Q13153 whole entry): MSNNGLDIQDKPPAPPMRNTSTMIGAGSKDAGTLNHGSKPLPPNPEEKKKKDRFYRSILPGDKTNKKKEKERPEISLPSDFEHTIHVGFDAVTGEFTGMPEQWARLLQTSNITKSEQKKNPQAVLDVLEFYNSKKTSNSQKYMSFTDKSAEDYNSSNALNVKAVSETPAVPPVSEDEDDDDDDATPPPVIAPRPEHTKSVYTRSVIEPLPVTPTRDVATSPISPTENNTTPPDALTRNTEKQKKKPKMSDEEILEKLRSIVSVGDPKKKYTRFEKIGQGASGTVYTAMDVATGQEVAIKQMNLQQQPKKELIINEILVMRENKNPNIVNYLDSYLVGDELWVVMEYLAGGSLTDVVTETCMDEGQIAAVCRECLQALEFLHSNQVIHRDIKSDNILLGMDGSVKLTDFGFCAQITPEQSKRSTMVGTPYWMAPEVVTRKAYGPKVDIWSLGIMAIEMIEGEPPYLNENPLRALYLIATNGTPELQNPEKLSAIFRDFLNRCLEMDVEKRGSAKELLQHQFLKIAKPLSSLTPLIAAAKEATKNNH

IC50 [1]: 14 nM
Activity [2]: Active
Activity [3]: Active
Activity [4]: Active
Activity [5]: Active
Activity [6]: Active
Compound: NC(=O)C[C@H](NC(=O)C1(NC(=O)[C@H](Cc2ccc(C(C(=O)O)C(=O)O)cc2)NC(=O)C(=O)O)CCCCC1)C(=O)NCCCc1cccc2c(OC(=O)CCCCCNC(=O)CCCC[C@@H]3SC[C@@H]4NC(=O)N[C@@H]43)cccc12

Ratio [7]: 101
Compound: NC(=O)C[C@H](NC(=O)C1(NC(=O)[C@H](Cc2ccc(C(C(=O)O)C(=O)O)cc2)NC(=O)C(=O)O)CCCCC1)C(=O)NCCCc1cccc2c(O)cccc12

Compound: NC(=O)C[C@H](NC(=O)C1(NC(=O)[C@H](Cc2ccc(C(C(=O)O)C(=O)O)cc2)NC(=O)C(=O)O)CCCCC1)C(=O)NCCCc1cccc2ccccc12
Ratio [7]: 65
Activity [8]: Active
Activity [9]: Active
Activity (PC-3M [10]): Active
Activity (MDCK): Active

Activity [2]: inactive
Compound: NC(=O)C[C@H](NC(=O)C1(NC(=O)[C@H](Cc2ccc(O)cc2)NC(=O)C(=O)O)CCCCC1)C(=O)NCCCc1cccc2c(OC(=O)CCCCCNC(=O)CCCC[C@@H]3SC[C@@H]4NC(=O)N[C@@H]43)cccc12
Activity (PC-3M [11]): inactive
